RBBP9 inhibitor – blocks human serine hydrolase RBBP9 | O75884 | recombinant RBBP9, FP-Rh probe fluorescence polarization | inhibition, % at 7.94 µM | 220,000 compounds, 0.2% hits | AID 1515;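 active = inhibition above the campaign mean of all tested compounds plus 3 SD, cut at about 14% in these data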;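 note: plate controls were DMSO wells with RBBP9 for no effect and wells lacking RBBP9 protein for full effect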
Target sequence (O75884 whole entry, looked up): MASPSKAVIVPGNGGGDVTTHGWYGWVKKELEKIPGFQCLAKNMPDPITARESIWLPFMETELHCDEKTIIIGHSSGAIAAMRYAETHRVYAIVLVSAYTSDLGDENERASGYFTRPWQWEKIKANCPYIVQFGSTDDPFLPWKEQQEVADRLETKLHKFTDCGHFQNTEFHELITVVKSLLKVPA
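System: RBBP9 protein / Buffer or medium: Tris/NaCl buffer pH 8.0 with 0.1% Pluronic / Probe or stimulus: Serine-hydrolase probe FP-Rh, 375 nM pre-mixing / Dosing: 7.94 µM single dose, 0.794% DMSO / Times: enzyme-compound preincubation 30 min, then probe labeling 45 min, 25 °C / Technique: fluorescence polarization (mP), excitation 525 nm, emission 598 nm / Replication: singlicate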
14-3-3 Bad inh – disrupts binding of bovine 14-3-3 zeta to phospho-Bad peptide | P63103 | TR-FRET 14-3-3zeta/Dy647-pBad peptide displacement, 1 h | inhibition, % at 21.7 µM | 220,000 compounds, 0.71% hits;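 active = inhibition above about 70%, limit read from the data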;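 note: 0% = full 14-3-3 plus peptide FRET controls and 100% = background without 14-3-3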
Target sequence (P63103 whole entry, looked up): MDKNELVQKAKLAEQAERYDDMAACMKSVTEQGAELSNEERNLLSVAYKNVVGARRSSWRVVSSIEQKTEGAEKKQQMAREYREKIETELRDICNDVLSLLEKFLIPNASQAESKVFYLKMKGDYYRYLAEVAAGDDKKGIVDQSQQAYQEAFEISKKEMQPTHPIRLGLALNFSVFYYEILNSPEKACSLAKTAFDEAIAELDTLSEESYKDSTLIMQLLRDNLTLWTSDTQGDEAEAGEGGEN
Wee1 degr inh – human Wee1 degradation inhibition, primary screen. P30291. 220,000 compounds, 1.2% hits. HeLa Luc-Wee1K328M stability, luciferase luminescence; 100% = proteasome inhibitor MG132 effect. AID 1321. reporter increase, % at 5 µM;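 active = activation above the mean of all tested compounds plus 3 SD, set per screening run, cut at about 8.8% in these data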;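 note: cells exposed to compound for 20 h before luminescence read; 0% = DMSO alone and 100% = MG132 at 30 µM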
NCF1 inh – inhibitors of human p47phox binding; p47phox/p22phox peptide binding, fluorescence polarization, 2 h; inhibition, % at 24.7 µM; 220,000 compounds, 0.53% hits; AID 1274;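 note: 0% = p47phox with labelled peptide and 100% = labelled peptide alone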
eIF4E 4G PPI – eIF4E/eIF4G interaction inhibition in translation initiation; P63073+Q04637; TR-FRET eIF4E-eIF4GI(517-606) binding, 2 h; inhibition, % at 21.7 µM; 220,000 compounds, 0.37% hits; AID 782;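 note: 0% = full FRET control wells and 100% = background wells lacking eIF4GI fragment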
* hit, by the source's call; . = not tested or not shown; + = active, no number. Sampled rows, rich in hits. Any-hit rate of the full collection: about 2.8%.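 Rule for the calls, unless noted: active = inhibition above about 30% (limit read from the data); inactive = the rest.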

SMILES | RBBP9 inhibitor | 14-3-3 Bad inh | Wee1 degr inh | NCF1 inh | eIF4E 4G PPI
Cc1cc(OCC(=O)O)c2cccc(C)c2n1 | -9 | 77* | -2 | 2 | 10
COC(=O)[C@@H]1C[C@@]2(O)[C@@H](O)[C@@H](O)[C@@H](O)C[C@H]2N1Cc1cc(OC)cc(OC)c1 | . | -4 | . | 0 | -5
CCNC(=S)N1CCn2cccc2C1c1ccc(F)cc1 (stereo unspecified) | -1 | -9 | -1 | 40* | -3
N#Cc1ccc(C(=O)Nc2ccc([N+](=O)[O-])cc2)c(F)c1 | -3 | -3 | 1 | 1 | 5
CN(CC(=O)NCCc1ccccc1)S(=O)(=O)c1cccs1 | -3 | 26 | -2 | -8 | -6
CCOC(=O)COc1cccc2c(=O)n(CC(=O)NCCc3ccccc3)ccc12 | -10 | 3 | 0 | -8 | 3
O=C(CN1CCN(Cc2ccccc2)CC1)N/N=C/c1ccc(Br)s1 | 4 | -1 | -1 | 3 | 0
Cc1cccc(Nc2nc3c(S(=O)(=O)c4ccccc4)nnn3c3ccccc23)c1 | -7 | 22 | 2 | -6 | 4
COc1ccc(OCC(=O)Nc2ccc(N3CCCCC3)cc2)cc1 | 1 | -11 | -2 | 2 | 2
N#C/C(=C\c1ccc(OC(=O)c2ccc(Br)s2)cc1)c1nc2ccccc2[nH]1 | -11 | 61 | 2 | 5 | 34*
COc1ccc(-n2cc(-c3ccccc3)c3c(NCCCN4CCOCC4)ncnc32)cc1 | -3 | 4 | 8.9* | -6 | -4
CCOC(=O)C1=C(COc2ccc(C)cc2)NC(=O)NC1c1cc(C)ccc1C (stereo unspecified) | -6 | -1 | 3 | + | 2
CN(C(=O)C(Cl)Cl)C1CC2C=CC1C2 (stereo unspecified) | -1 | 2 | 11* | -10 | 0
COc1cc(/C=c2\sc3n(c2=O)CCCN=3)ccc1O | -2 | 69 | -1 | -3 | 1
O=C(COc1ccc2c(c1)OCO2)Nc1ccccc1C(F)(F)F | -6 | 4 | 6 | -6 | 0
Cc1ccc(CNC(=O)CSc2ccsc2[N+](=O)[O-])cc1 | 8 | -12 | 1 | -8 | -2
O=C(Cn1c(=S)[nH]c2ccccc2c1=O)NCCc1ccccc1 | -1 | -3 | 9.5* | -2 | -3
CCC(=O)Nc1cc(C(=O)O)ccc1S(=O)(=O)c1ccc(C)cc1 | -12 | 5 | -2 | -18 | 6
CCOc1cc(/C=C2\SC(=S)N(C(C(=O)O)c3ccccc3)C2=O)ccc1O (stereo unspecified) | -67 | 18 | 3 | -202 | 6
CCSc1nnc(NC(=O)CCCOc2ccc(C)cc2)s1 | -3 | -6 | -1 | -3 | 2
N#C/C(=C\c1ccc(N2CCCCC2)o1)C(=O)Nc1cccc(Br)c1 | -10 | -24 | 1 | 37* | -2
COc1ccc(C=O)cc1OS(=O)(=O)c1ccc(NC(C)=O)cc1 | -8 | 31 | 1 | 0 | -5
CN(C)CCCNc1cc(C(C)(C)C)nc2c(-c3ccc(Cl)cc3)cnn12 | -6 | 79* | 2 | 65* | 36*
NS(=O)(=O)c1ccc(CNC(=O)/C=C/c2cccc([N+](=O)[O-])c2)cc1 | -3 | -8 | 0 | -7 | 5
O=C1CNC(=O)N1Cc1ccc(Br)cc1 | -1 | 7 | 1 | -11 | 5
COc1ccc2c(c1)C(=O)CC(O)(C(F)F)O2 (stereo unspecified) | -8 | 2 | 9.8* | -11 | -5
Cc1ccsc1C(=O)NNC(=O)C1C2C=CC(C2)C1C(=O)O (stereo unspecified) | -6 | 6 | 10* | -11 | 17
O=[N+]([O-])c1cccc(P(=O)(O)c2cccc([N+](=O)[O-])c2)c1 | -2 | 2 | 25* | -8 | -8
C=CCN(CC(=O)O)S(=O)(=O)c1ccccc1C(F)(F)F | 3 | -4 | -1 | -12 | -2

Screening data as filed in PubChem.
